Test results reported in ChEMBL document CHEMBL1158370, “New antimalarial and cytotoxic 4-nerolidylcatechol derivatives” (Eur J Med Chem, 2009).
Values after ≈ are worked out from the molar mass of the structure shown.

Key:
Plasmodium falciparum [1] = assay: Antimalarial activity against Plasmodium falciparum K1; format: functional, organism-based
Outline: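 P. falciparum K1 (multidrug-resistant) cultured with compound at serial dilutions; growth measured as percentage reduction versus untreated controls; IC50 derived by probit analysis. Only compounds active in the preliminary single-concentration screen went on to this step.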

HL-60 = assay: Cytotoxicity against human HL60 cells after 72 hrs by MTT assay; format: functional, cell-based; conditions: HL-60, 72 h
Outline: (§1)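 Human tumour lines were grown in RPMI 1640 with 10% fetal bovine serum and 1% antibiotics at 37 °C under 5% CO2. Plating densities were 0.7 × 10⁵ for HCT-8, 0.6 × 10⁵ for SF-295 and 0.3 × 10⁶ for HL-60. Samples came from a 5 mg/mL DMSO stock and were incubated 72 h. MTT read at 550 nm; growth inhibition relative to […]. Triplicate, two independent experiments.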

HCT-8 = assay: Cytotoxicity against human HCT8 cells after 72 hrs by MTT assay; format: functional, cell-based; outline: as §1
SF-295 = assay: Cytotoxicity against human SF295 cells after 72 hrs by MTT assay; format: functional, cell-based; outline: as §1
MDA-MB-435 = assay: Cytotoxicity against human MDA-MB-435 cells after 72 hrs by MTT assay; format: functional, cell-based
Plasmodium falciparum [2] = assay: Antimalarial activity against Plasmodium falciparum K1 at 50 ug/mL; format: functional
Outline: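 Preliminary screen against P. falciparum K1 at two concentrations, printed as 50 and 2.5 (unit unclear). Parasite growth given as percentage reduction versus untreated controls.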

**Q.** Which IC50 (Plasmodium falciparum [1]) does the source give for Oc1ccccc1O [CATECHOL] here?
**A.** Its IC50 is 80600 nM.

**Q.** What about the IC50 (HL-60) of the same compound?
**A.** The IC50 was 1.08 µg/mL (≈ 9.81 µM).

**Q.** What about the IC50 (HCT-8; Homo sapiens, HCT-8, 72 h, read-out: IC50) of the same compound?
**A.** The IC50 was 13.5 µg/mL (≈ 123 µM).

**Q.** And the IC50 (SF-295; Homo sapiens, SF-295, 72 h, read-out: IC50)?
**A.** Its IC50 is 12.9 µg/mL (≈ 117 µM).

**Q.** What about the IC50 (MDA-MB-435; Homo sapiens, MDA-MB-435, 72 h, read-out: IC50) of the same compound?
**A.** Its IC50 is > 25 µg/mL.

**Q.** For CCN(CC)CCCC(C)Nc1ccnc2cc(Cl)ccc12 (stereo unspecified) [CHLOROQUINE PHOSPHATE], which IC50 (Plasmodium falciparum [1]) is on record?
**A.** The IC50 was 890 nM.

**Q.** Which inhibition at 50 µg/mL (Plasmodium falciparum [2]) does the source give for C=C[C@@](C)(O)CC/C=C(/C)CCC=C(C)C [NEROLIDIOL] here?
**A.** Its inhibition at 50 µg/mL is 50%.

**Q.** What about the IC50 (HCT-8; hct-8) of the same compound?
**A.** The IC50 was “Not Active”.

**Q.** What about the IC50 (SF-295; sf-295) of the same compound?
**A.** The IC50 was “Not Active”.

**Q.** What about the IC50 (MDA-MB-435; mda-mb-435) of the same compound?
**A.** Its IC50 is “Not Active”.

**Q.** For C=C[C@H]1CN2CC[C@H]1C[C@H]2[C@H](O)c1ccnc2ccc(OC)cc12 [QUININE], which IC50 (Plasmodium falciparum [1]) is on record?
**A.** Its IC50 is 12 nM.
